Experimental data as given in ChEMBL document CHEMBL4689842, “EUbOPEN Chemogenomics Library wave 1” (2021).
Where “and” joins values, the source holds several entries; their conditions need not be identical. Equal entries are not always repeated.

Test system: HEK-293T
Assay: Multiplex assay against HEK293T;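 for Population Tubulin-Different-Phenotype (%): share of the cells with healthy nuclei that show this phenotype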
Assay type: toxicity, cell-based
Settings: human
Outline: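 At seeding, live cells were stained with Hoechst33342, BioTracker Green Microtubule Cytoskeleton Dye, MitoTracker Red and Annexin V Alexa Fluor 680. After compound addition they were imaged on a CQ1 microscope at 37°C and 5% CO2, and CellPathfinder machine-learning gating sorted them into Hoechst high-intensity objects or normal cells, with normal cells further split into healthy, pyknosed or fragmented nuclei and pyknosed cells into mitotic or apoptotic. Tubulin, mitochondrial-mass and membrane-permeability phenotypes are given as per cents of cells with healthy nuclei.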

[1] = 12 h, 1 µM, compound concentration 1 uM, replicate 1
[2] = 12 h, 1 µM, compound concentration 1 uM, replicate 2
[3] = 12 h, 10 µM, compound concentration 10 uM, replicate 1
[4] = 12 h, 10 µM, compound concentration 10 uM, replicate 2
[5] = 24 h, 1 µM, compound concentration 1 uM, replicate 1
[6] = 24 h, 1 µM, compound concentration 1 uM, replicate 2
[7] = 24 h, 10 µM, compound concentration 10 uM, replicate 1
[8] = 24 h, 10 µM, compound concentration 10 uM, replicate 2
[9] = 48 h, 1 µM, compound concentration 1 uM, replicate 1
[10] = 48 h, 1 µM, compound concentration 1 uM, replicate 2
[11] = 48 h, 10 µM, compound concentration 10 uM, replicate 1
[12] = 48 h, 10 µM, compound concentration 10 uM, replicate 2

## C[C@]12CC[C@@H]3c4ccc(O)cc4CC[C@H]3[C@@H]1CC[C@@H]2O [ESTRADIOL]
[1]
  Population Apoptotic (%): 40%
  Population Fragmented Nuclei (%): 10%
  Population Healthy Nuclei (%): 45%
  Population Hoechst High Intensity Objects (%): 14%
  Population Membrane Permeable-Phenotype (%): 1%
  Population Mitochondria Different-Phenotype (%): 72%
  Population Mitotic Cells (%): 59%
  Population Normal (%): 85%
  Population Pyknosed Nuclei (%): 44%
  Population Tubulin-Different-Phenotype (%): 41%
[2]
  Population Apoptotic (%): 4%
  Population Fragmented Nuclei (%): 7%
  Population Healthy Nuclei (%): 42%
  Population Hoechst High Intensity Objects (%): 3%
  Population Membrane Permeable-Phenotype (%): 3%
  Population Mitochondria Different-Phenotype (%): 10%
  Population Mitotic Cells (%): 95%
  Population Normal (%): 96%
  Population Pyknosed Nuclei (%): 50%
  Population Tubulin-Different-Phenotype (%): 11%
[3]
  Population Apoptotic (%): 42%
  Population Fragmented Nuclei (%): 11%
  Population Hoechst High Intensity Objects (%): 15%
  Population Membrane Permeable-Phenotype (%): 0%
  Population Mitochondria Different-Phenotype (%): 76%
  Population Mitotic Cells (%): 57%
  Population Normal (%): 84%
  Population Pyknosed Nuclei (%): 52%
  Population Tubulin-Different-Phenotype (%): 29%
[4]
  Population Apoptotic (%): 10%
  Population Fragmented Nuclei (%): 5%
  Population Healthy Nuclei (%): 36%
  Population Hoechst High Intensity Objects (%): 5%
  Population Membrane Permeable-Phenotype (%): 1%
  Population Mitochondria Different-Phenotype (%): 11%
  Population Mitotic Cells (%): 89%
  Population Normal (%): 94%
  Population Pyknosed Nuclei (%): 58%
  Population Tubulin-Different-Phenotype (%): 9%
[5]
  Population Apoptotic (%): 37%
  Population Fragmented Nuclei (%): 12%
  Population Healthy Nuclei (%): 52%
  Population Hoechst High Intensity Objects (%): 16%
  Population Membrane Permeable-Phenotype (%): 1%
  Population Mitochondria Different-Phenotype (%): 45%
  Population Mitotic Cells (%): 62%
  Population Normal (%): 83%
  Population Pyknosed Nuclei (%): 34%
  Population Tubulin-Different-Phenotype (%): 34%
[6]
  Population Apoptotic (%): 6%
  Population Fragmented Nuclei (%): 3%
  Population Healthy Nuclei (%): 64%
  Population Hoechst High Intensity Objects (%): 3%
  Population Membrane Permeable-Phenotype (%): 10%
  Population Mitochondria Different-Phenotype (%): 6%
  Population Mitotic Cells (%): 93%
  Population Normal (%): 96%
  Population Pyknosed Nuclei (%): 31%
  Population Tubulin-Different-Phenotype (%): 21%
[7]
  Population Apoptotic (%): 39%
  Population Fragmented Nuclei (%): 11%
  Population Healthy Nuclei (%): 46%
  Population Hoechst High Intensity Objects (%): 16%
  Population Membrane Permeable-Phenotype (%): 1%
  Population Mitochondria Different-Phenotype (%): 53%
  Population Mitotic Cells (%): 60%
  Population Normal (%): 83%
  Population Pyknosed Nuclei (%): 41%
  Population Tubulin-Different-Phenotype (%): 39%
[8]
  Population Apoptotic (%): 7%
  Population Fragmented Nuclei (%): 5%
  Population Healthy Nuclei (%): 47%
  Population Hoechst High Intensity Objects (%): 5%
  Population Membrane Permeable-Phenotype (%): 8%
  Population Mitochondria Different-Phenotype (%): 12%
  Population Mitotic Cells (%): 92%
  Population Normal (%): 94%
  Population Pyknosed Nuclei (%): 47%
  Population Tubulin-Different-Phenotype (%): 12%
[9]
  Population Apoptotic (%): 42%
  Population Fragmented Nuclei (%): 15%
  Population Healthy Nuclei (%): 61%
  Population Hoechst High Intensity Objects (%): 13%
  Population Membrane Permeable-Phenotype (%): 3%
  Population Mitochondria Different-Phenotype (%): 20%
  Population Mitotic Cells (%): 57%
  Population Normal (%): 86%
  Population Pyknosed Nuclei (%): 23%
  Population Tubulin-Different-Phenotype (%): 25%
[10]
  Population Apoptotic (%): 3%
  Population Fragmented Nuclei (%): 5%
  Population Healthy Nuclei (%): 81%
  Population Hoechst High Intensity Objects (%): 3%
  Population Membrane Permeable-Phenotype (%): 8%
  Population Mitochondria Different-Phenotype (%): 3%
  Population Mitotic Cells (%): 96%
  Population Normal (%): 96%
  Population Pyknosed Nuclei (%): 13%
  Population Tubulin-Different-Phenotype (%): 13%
[11]
  Population Apoptotic (%): 29%
  Population Fragmented Nuclei (%): 16%
  Population Healthy Nuclei (%): 56%
  Population Hoechst High Intensity Objects (%): 11%
  Population Membrane Permeable-Phenotype (%): 1%
  Population Mitochondria Different-Phenotype (%): 30%
  Population Mitotic Cells (%): 70%
  Population Normal (%): 88%
  Population Tubulin-Different-Phenotype (%): 25%
[12]
  Population Apoptotic (%): 11%
  Population Fragmented Nuclei (%): 3%
  Population Healthy Nuclei (%): 69%
  Population Hoechst High Intensity Objects (%): 4%
  Population Membrane Permeable-Phenotype (%): 3%
  Population Mitochondria Different-Phenotype (%): 4%
  Population Mitotic Cells (%): 88%
  Population Normal (%): 95%
  Population Pyknosed Nuclei (%): 26%
  Population Tubulin-Different-Phenotype (%): 10%

## Cc1c[nH]c2nccc(Oc3c(F)cc(Nc4cc(Cl)nc(N)n4)cc3F)c12 [BAY-549]
[1]
  Population Apoptotic (%): 37%
  Population Fragmented Nuclei (%): 15%
  Population Healthy Nuclei (%): 32%
  Population Hoechst High Intensity Objects (%): 12%
  Population Membrane Permeable-Phenotype (%): 0%
  Population Mitochondria Different-Phenotype (%): 71%
  Population Mitotic Cells (%): 62%
  Population Normal (%): 87%
  Population Pyknosed Nuclei (%): 52%
  Population Tubulin-Different-Phenotype (%): 31%
  Total Cell Count: 310
[2]
  Population Apoptotic (%): 13%
  Population Fragmented Nuclei (%): 7%
  Population Healthy Nuclei (%): 54%
  Population Hoechst High Intensity Objects (%): 4%
  Population Membrane Permeable-Phenotype (%): 8%
  Population Mitochondria Different-Phenotype (%): 8%
  Population Mitotic Cells (%): 86%
  Population Normal (%): 95%
  Population Pyknosed Nuclei (%): 37%
  Population Tubulin-Different-Phenotype (%): 14%
  Total Cell Count: 236
[3]
  Population Apoptotic (%): 45%
  Population Fragmented Nuclei (%): 9%
  Population Healthy Nuclei (%): 45%
  Population Hoechst High Intensity Objects (%): 8%
  Population Mitochondria Different-Phenotype (%): 65%
  Population Mitotic Cells (%): 54%
  Population Normal (%): 91%
  Population Pyknosed Nuclei (%): 44%
  Population Tubulin-Different-Phenotype (%): 5%
  Total Cell Count: 370
[4]
  Population Apoptotic (%): 16%
  Population Fragmented Nuclei (%): 5%
  Population Healthy Nuclei (%): 42%
  Population Hoechst High Intensity Objects (%): 3%
  Population Membrane Permeable-Phenotype (%): 0%
  Population Mitochondria Different-Phenotype (%): 11%
  Population Mitotic Cells (%): 83%
  Population Normal (%): 96%
  Population Pyknosed Nuclei (%): 52%
  Population Tubulin-Different-Phenotype (%): 1%
  Total Cell Count: 247
[5]
  Population Apoptotic (%): 45%
  Population Fragmented Nuclei (%): 14%
  Population Healthy Nuclei (%): 32%
  Population Hoechst High Intensity Objects (%): 10%
  Population Membrane Permeable-Phenotype (%): 2%
  Population Mitochondria Different-Phenotype (%): 47%
  Population Mitotic Cells (%): 54%
  Population Normal (%): 89%
  Population Pyknosed Nuclei (%): 52%
  Population Tubulin-Different-Phenotype (%): 25%
  Total Cell Count: 284
[6]
  Population Apoptotic (%): 18%
  Population Fragmented Nuclei (%): 13%
  Population Healthy Nuclei (%): 66%
  Population Hoechst High Intensity Objects (%): 3%
  Population Membrane Permeable-Phenotype (%): 8%
  Population Mitochondria Different-Phenotype (%): 10%
  Population Mitotic Cells (%): 81%
  Population Normal (%): 96%
  Population Pyknosed Nuclei (%): 19%
  Population Tubulin-Different-Phenotype (%): 7%
  Total Cell Count: 255
[7]
  Population Apoptotic (%): 48%
  Population Fragmented Nuclei (%): 11%
  Population Healthy Nuclei (%): 41%
  Population Hoechst High Intensity Objects (%): 9%
  Population Mitochondria Different-Phenotype (%): 51%
  Population Mitotic Cells (%): 51%
  Population Normal (%): 90%
  Population Pyknosed Nuclei (%): 46%
  Population Tubulin-Different-Phenotype (%): 4%
  Total Cell Count: 375
[8]
  Population Apoptotic (%): 31%
  Population Fragmented Nuclei (%): 6%
  Population Healthy Nuclei (%): 49%
  Population Hoechst High Intensity Objects (%): 2%
  Population Membrane Permeable-Phenotype (%): 0%
  Population Mitochondria Different-Phenotype (%): 21%
  Population Mitotic Cells (%): 68%
  Population Normal (%): 97%
  Population Pyknosed Nuclei (%): 44%
  Population Tubulin-Different-Phenotype (%): 5%
  Total Cell Count: 233
[9]
  Population Apoptotic (%): 48%
  Population Fragmented Nuclei (%): 29%
  Population Healthy Nuclei (%): 34%
  Population Hoechst High Intensity Objects (%): 9%
  Population Membrane Permeable-Phenotype (%): 1%
  Population Mitochondria Different-Phenotype (%): 24%
  Population Mitotic Cells (%): 51%
  Population Normal (%): 90%
  Population Pyknosed Nuclei (%): 36%
  Population Tubulin-Different-Phenotype (%): 24%
  Total Cell Count: 307
[10]
  Population Apoptotic (%): 28%
  Population Fragmented Nuclei (%): 25%
  Population Healthy Nuclei (%): 64%
  Population Hoechst High Intensity Objects (%): 2%
  Population Membrane Permeable-Phenotype (%): 8%
  Population Mitochondria Different-Phenotype (%): 4%
  Population Mitotic Cells (%): 71%
  Population Normal (%): 97%
  Population Pyknosed Nuclei (%): 10%
  Population Tubulin-Different-Phenotype (%): 10%
  Total Cell Count: 336
[11]
  Population Apoptotic (%): 60%
  Population Fragmented Nuclei (%): 16%
  Population Healthy Nuclei (%): 34%
  Population Hoechst High Intensity Objects (%): 9%
  Population Mitochondria Different-Phenotype (%): 45%
  Population Mitotic Cells (%): 39%
  Population Normal (%): 90%
  Population Pyknosed Nuclei (%): 48%
  Population Tubulin-Different-Phenotype (%): 6%
  Total Cell Count: 330
[12]
  Population Apoptotic (%): 56%
  Population Fragmented Nuclei (%): 4%
  Population Healthy Nuclei (%): 47%
  Population Hoechst High Intensity Objects (%): 3%
  Population Membrane Permeable-Phenotype (%): 1%
  Population Mitochondria Different-Phenotype (%): 10%
  Population Mitotic Cells (%): 43%
  Population Normal (%): 96%
  Population Pyknosed Nuclei (%): 47%
  Population Tubulin-Different-Phenotype (%): 8%
  Total Cell Count: 219

## Cc1cc(NC(=O)c2cccc(S(F)(F)(F)(F)F)c2)cc(-n2ccn3nc(-c4cccnc4)cc23)c1 [BAY-309]
[3]
  Population Fragmented Nuclei (%): 16% and 13%
  Population Healthy Nuclei (%): 34% and 63%
  Population Hoechst High Intensity Objects (%): 16% and 9%
  Population Membrane Permeable-Phenotype (%): 25% and 14%
  Population Mitochondria Different-Phenotype (%): 32% and 12%
  Population Mitotic Cells (%): 34% and 83%
  Population Normal (%): 83% and 90%
  Population Pyknosed Nuclei (%): 48% and 23%
  Population Tubulin-Different-Phenotype (%): 86% and 41%
  Total Cell Count: 619 and 653
[4]
  Population Fragmented Nuclei (%): 3% and 2%
  Population Healthy Nuclei (%): 87% and 72%
  Population Hoechst High Intensity Objects (%): 2% and 4%
  Population Membrane Permeable-Phenotype (%): 16% and 17%
  Population Mitotic Cells (%): 92% and 54%
  Population Normal (%): 97% and 95%
  Population Tubulin-Different-Phenotype (%): 59% and 98%
  Total Cell Count: 1524 and 975
[7]
  Population Fragmented Nuclei (%): 19% and 9%
  Population Healthy Nuclei (%): 29% and 77%
  Population Hoechst High Intensity Objects (%): 16% and 7%
  Population Membrane Permeable-Phenotype (%): 10% and 21%
  Population Normal (%): 83% and 92%
  Population Tubulin-Different-Phenotype (%): 85% and 66%
  Total Cell Count: 590 and 755
[8]
  Population Healthy Nuclei (%): 79% and 66%
  Population Hoechst High Intensity Objects (%): 3% and 6%
  Population Mitotic Cells (%): 94% and 45%
  Population Normal (%): 96% and 93%
  Population Tubulin-Different-Phenotype (%): 67% and 98%
  Total Cell Count: 2348 and 996
